From ChEMBL document CHEMBL3259653, “Potent and selective inhibitors of human reticulocyte 12/15-lipoxygenase as anti-stroke therapies” (J Med Chem, 2014)
Activity calls are given as the source filed them. The calls are words filed in the database; no cut-off is given here.

Legend:
[1] = Metabolic stability in mouse plasma assessed as compound remaining measured at 2 hrs; assay type: ADME, cell-free; settings: read-out: Stability
Procedure, shortened: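 Compound was incubated in mouse plasma, and the percent remaining was measured at 2 h. Run at a contract lab.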

[2] = system: Mus musculus; test: Neuroprotective activity in C57BL6J mouse distal middle cerebral artery occlusion model of permanent focal ischemia assessed as reduction in infarct size at 50 mg/kg, ip administered 2 hrs post ischemia induction measured after 24 hrs by TTC staining relative to vehicle-treated control; assay type: functional; design: scale not given: the % may be the effect or the level left; settings: route intraperitoneal
Procedure, shortened: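 FeCl3-induced distal MCA occlusion: 10% FeCl3-saturated filter paper on intact dura along MCA under 1.5% isoflurane in N2O/O2, body temperature held at 37 ± 0.3 °C, rCBF followed by laser doppler for 3 h. Compound or DMSO vehicle given IP after 2 h ischemia. Sacrifice at 24 h; TTC staining of 1 mm slices, indirect infarct volume; surgeon and assessor blinded.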

[3] = molecular target: T1, Polyunsaturated fatty acid lipoxygenase ALOX15 (Mus musculus) (UniProt P39654); test: Inhibition of 12/15-lipoxygenase in mouse HT22 cells assessed as protection against glutamate-induced cell death after 24 hrs by LDH release assay; assay type: cell-based; settings: HT-22
T1 sequence (whole entry): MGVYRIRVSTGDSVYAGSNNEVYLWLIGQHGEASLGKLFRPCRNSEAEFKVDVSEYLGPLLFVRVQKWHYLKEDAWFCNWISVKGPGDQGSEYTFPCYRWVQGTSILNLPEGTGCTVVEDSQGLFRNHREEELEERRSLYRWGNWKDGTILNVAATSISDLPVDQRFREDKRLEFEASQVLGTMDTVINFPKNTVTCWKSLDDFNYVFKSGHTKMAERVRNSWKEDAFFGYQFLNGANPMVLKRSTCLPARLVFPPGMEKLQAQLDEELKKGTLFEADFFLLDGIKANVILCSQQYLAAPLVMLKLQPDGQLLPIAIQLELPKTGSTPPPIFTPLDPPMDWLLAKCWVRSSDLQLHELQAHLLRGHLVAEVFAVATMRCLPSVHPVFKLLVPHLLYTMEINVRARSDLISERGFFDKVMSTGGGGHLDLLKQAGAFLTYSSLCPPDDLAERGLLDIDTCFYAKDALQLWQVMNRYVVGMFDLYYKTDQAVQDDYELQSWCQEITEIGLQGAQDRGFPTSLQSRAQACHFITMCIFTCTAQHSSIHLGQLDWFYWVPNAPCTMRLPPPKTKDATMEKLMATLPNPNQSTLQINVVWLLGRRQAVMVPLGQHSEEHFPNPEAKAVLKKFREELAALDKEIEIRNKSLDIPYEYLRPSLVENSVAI
Procedure, shortened: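 HT22 mouse hippocampal cells were grown in DMEM with 10% FBS and penicillin/streptomycin, seeded at 1 × 10^4 cells/well and treated 18 h later at 50–70% confluence. Medium was exchanged for fresh medium with 5 mM glutamate plus compound or DMSO (≤0.1% final). Death was scored as percent LDH released to the medium versus the cell extract, background-subtracted.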

[4] = molecular target: T1, Polyunsaturated fatty acid lipoxygenase ALOX15 (Mus musculus); test: Inhibition of 12/15-lipoxygenase in mouse HT22 cells assessed as reduction of 12-HETE production at 10 uM after 24 hrs by HPLC/MS analysis; assay type: cell-based; settings: HT-22
Procedure, shortened: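 HT22 cells were grown in 75 cm² flasks in phenol red-free DMEM with 5% FBS and treated at 50–70% confluence with 5 mM glutamate with or without compound. After 24 h the eicosanoid fraction of the medium was isolated on a C-18 cartridge. 12-HETE was quantified by HPLC/MS against a 12(S)-HETE standard curve.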

[5] = molecular target: T2, Prostaglandin G/H synthase 1 (Ovis aries) (UniProt P05979); test: Inhibition of ovine COX-1 using arachidonic acid as substrate assessed as consumption of oxygen at 5 uM preincubated for 5 mins followed by substrate addition by oxygen electrode-based assay relative to control
T2 sequence (whole entry): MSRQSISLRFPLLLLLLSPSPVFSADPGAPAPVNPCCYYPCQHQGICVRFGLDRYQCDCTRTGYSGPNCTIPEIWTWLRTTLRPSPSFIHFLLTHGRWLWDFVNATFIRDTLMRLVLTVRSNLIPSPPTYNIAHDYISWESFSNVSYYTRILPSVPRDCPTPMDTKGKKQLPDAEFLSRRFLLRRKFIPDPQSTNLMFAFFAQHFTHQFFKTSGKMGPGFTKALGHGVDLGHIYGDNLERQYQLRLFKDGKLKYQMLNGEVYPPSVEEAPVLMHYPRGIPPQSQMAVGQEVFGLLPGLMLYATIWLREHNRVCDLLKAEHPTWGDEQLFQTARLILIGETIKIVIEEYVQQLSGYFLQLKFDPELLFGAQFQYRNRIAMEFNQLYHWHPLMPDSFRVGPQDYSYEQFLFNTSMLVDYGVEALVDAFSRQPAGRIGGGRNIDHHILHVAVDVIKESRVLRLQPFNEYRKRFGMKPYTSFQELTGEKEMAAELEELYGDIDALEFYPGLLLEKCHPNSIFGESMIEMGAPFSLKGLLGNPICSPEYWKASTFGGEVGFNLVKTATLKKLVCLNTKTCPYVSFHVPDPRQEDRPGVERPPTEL
Procedure, shortened: (§1)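 COX-1 or COX-2 (2–5 μg) in 0.1 M Tris-HCl pH 8.0 with 5 mM EDTA, 2 mM phenol and 1 μM hematin at 37 °C. Inhibitor was preincubated 5 min, then 100 μM arachidonic acid was added. Oxygen consumption was read on an oxygen electrode, and percent inhibition was calculated against a DMSO control, with indomethacin as positive control.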

[6] = molecular target: T3, Prostaglandin G/H synthase 2 (Homo sapiens) (UniProt P35354); test: Inhibition of human COX-2 using arachidonic acid as substrate assessed as consumption of oxygen at 5 uM preincubated for 5 mins followed by substrate addition by oxygen electrode-based assay relative to control; procedure, shortened: as §1
T3 sequence (whole entry): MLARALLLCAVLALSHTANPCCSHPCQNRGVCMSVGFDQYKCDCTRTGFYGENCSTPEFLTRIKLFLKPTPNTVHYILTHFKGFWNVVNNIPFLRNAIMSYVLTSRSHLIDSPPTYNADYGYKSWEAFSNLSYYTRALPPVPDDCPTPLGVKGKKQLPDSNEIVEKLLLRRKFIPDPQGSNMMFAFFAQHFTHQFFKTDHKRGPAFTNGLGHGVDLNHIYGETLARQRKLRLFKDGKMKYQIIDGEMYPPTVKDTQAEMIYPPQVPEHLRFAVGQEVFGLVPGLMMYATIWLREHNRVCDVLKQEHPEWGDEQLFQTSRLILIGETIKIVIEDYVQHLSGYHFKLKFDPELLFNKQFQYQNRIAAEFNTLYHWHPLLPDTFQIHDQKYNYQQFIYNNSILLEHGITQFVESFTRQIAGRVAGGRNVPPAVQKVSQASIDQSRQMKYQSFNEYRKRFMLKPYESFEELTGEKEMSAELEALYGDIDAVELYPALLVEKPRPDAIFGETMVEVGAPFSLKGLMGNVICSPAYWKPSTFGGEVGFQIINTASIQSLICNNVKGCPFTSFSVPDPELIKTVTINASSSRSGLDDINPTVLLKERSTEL

[7] = system: Liver microsome; test: Half life in rat liver microsomes in presence of NADPH; assay type: ADME
Procedure, shortened: (§2)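 Rat or mouse liver microsomes were incubated with NADPH, and half-life was taken from compound depletion. Run at a contract lab.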

[8] = system: Liver; test: Half life in mouse liver microsomes in presence of NADPH; assay type: ADME; procedure, shortened: as §2
[9] = system: Liver microsome; test: Metabolic stability in rat liver microsomes measured over 1 hr in absence of NADPH; assay type: ADME
Procedure, shortened: (§3)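 Liver microsomes (mouse or rat) were incubated without NADPH over a 1 h period, and compound degradation was followed. Run at a contract lab.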

[10] = system: Liver; test: Metabolic stability in mouse liver microsomes measured over 1 hr in absence of NADPH; assay type: ADME; procedure, shortened: as §3
[11] = Stability of the compound in buffer at pH 2 measured over 48 hrs; assay type: physicochemical; settings: pH 2, 48 h
[12] = Stability of the compound in DPBS buffer at pH 7.4 measured over 48 hrs; assay type: physicochemical; settings: pH 7.4, 48 h
[13] = Stability of the compound in buffer at pH 9 measured over 48 hrs; assay type: physicochemical; settings: pH 9, 48 h
[14] = system: Plasma; test: Half life in CD1 mouse plasma at 30 mg/kg, ip; assay type: ADME, organism-based; design: dose 30 mg/kg, route intraperitoneal; settings: in vivo
Procedure, shortened: (§4)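 Male CD1 mice, 6–8 weeks old, given a single 30 mg/kg IP dose formulated as a solution in 10% Solutol, 10% Cremophor EL and 20% PEG 400 in saline. Plasma and brain were sampled at eight time points over 24 h, in triplicate. Study run at a contract lab.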

[15] = system: Brain; test: Half life in CD1 mouse brain at 30 mg/kg, ip; assay type: ADME, organism-based; design: dose 30 mg/kg, route intraperitoneal; settings: in vivo; procedure, shortened: as §4
[16] = system: Plasma; test: Cmax in CD1 mouse plasma at 30 mg/kg, ip; assay type: ADME, organism-based; design: dose 30 mg/kg, route intraperitoneal; settings: in vivo; procedure, shortened: as §4
[17] = system: Brain; test: Cmax in CD1 mouse brain at 30 mg/kg, ip; assay type: ADME, organism-based; design: dose 30 mg/kg, route intraperitoneal; settings: in vivo; procedure, shortened: as §4

For `CNc1oc(-c2cccc3ccccc23)nc1C#N`, which remaining at 2 h [1] is on record?
Its remaining at 2 h is 100%.

What about the Activity [2] of the same molecule?
Its Activity is 30%.

And the inhibition [3]?
Its inhibition is “Dose-dependent effect”.

What about the inhibition [4] of the same molecule?
The inhibition was “Active”.

And the inhibition [5]?
The inhibition was under 10%.

And the inhibition [6]?
Its inhibition is under 10%.

What about the t1/2 [7] of the same molecule?
The t1/2 was 18 min.

And the t1/2 [8]?
The t1/2 was 5.5 min.

What about the Stability [9] of the same molecule?
The Stability was “Stable”.

And the Stability [10]?
The Stability was “Stable”.

What about the Stability [11] of the same molecule?
Its Stability is “Stable”.

What about the Stability [12] of the same molecule?
Its Stability is “Stable”.

And the Stability [13]?
Its Stability is “Stable”.

And the t1/2 [14]?
The t1/2 was 66 min.

What about the t1/2 [15] of the same molecule?
The t1/2 was 60 min.

And the Cmax [16]?
The Cmax was 13.8 µM.

And the Cmax [17]?
The Cmax was 28.8 µM.
